Compounds with a hit are over-represented: about 2.7% of the library has one in this group of screens.
PfM18AAP inh-1: PfM18AAP enzyme inhibition; inhibition, % at 7.35 µM; 290,000 tested, 1.2% active; recombinant PfM18AAP, H-Glu-NHMec fluorogenic cleavage; AID 1822;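 active = inhibition above the campaign mean inhibition over all tested compounds plus 3 SD, cut at about 28% in these data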;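 also: 0% = plate median of test compound wells and 100% = 2 mM ZnCl2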
zVAD death inh: L929 zVAD cell death inhibition; L929 zVAD necroptosis rescue, ATP luminescence, 24 h; with zVAD 60 µM; viability rescue, % at 10 µM; 220,000 tested, 0.38% active; AID 1377;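 active = activation, scaled between plate controls, above about 75%, limit read from the data; inactive = activation under that limit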;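 also: 0% = zVAD with DMSO and 100% = DMSO alone without zVAD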
p97 ATPase inh: inhibitors of human p97 ATPase. recombinant p97 ATPase, Kinase-Glo ATP luminescence, 3 h. inhibition, % at 8 µM. 220,000 tested, 0.42% active; in the data active = inhibition above about 15%;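 also: 0% = DMSO vehicle and 100% = wells lacking enzyme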
TNF death inh: TNF-alpha cell death inhibition in Jurkat FADD-/- cells; activation (protection from cell death), % at 10 µM; AID 463075; 220,000 tested, 0.068% active; Jurkat FADD-/- TNF necroptosis rescue, ATP luminescence, 24 h; 0 = TNF only, 100 = no-TNF cells;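 active = activation, meaning protection from cell death, of at least 50% relative to plate controls; inactive = activation below 50%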;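 also: necroptosis triggered by 40 ng/mL TNF-alpha added together with compound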
Wee1 stabilizer: inhibitors of human Wee1 degradation | P30291 | HeLa Luc-Wee1K328M stability, luciferase luminescence; 100% = proteasome inhibitor MG132 effect | reporter increase, % at 5 µM | 220,000 tested, 1.2% active | AID 1321;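 active = activation above the mean of all tested compounds plus 3 SD, set per screening run, cut at about 8.8% in these data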;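 also: cells exposed to compound for 20 h before luminescence read; 0% = DMSO alone and 100% = MG132 at 30 µM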
RBBP9 inhibitor: blocks human serine hydrolase RBBP9. O75884. recombinant RBBP9, FP-Rh probe fluorescence polarization. inhibition, % at 7.94 µM. 220,000 tested, 0.2% active. AID 1515;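 active = inhibition above the campaign mean of all tested compounds plus 3 SD, cut at about 14% in these data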;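 also: plate controls were DMSO wells with RBBP9 for no effect and wells lacking RBBP9 protein for full effect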
Target sequence (O75884 whole entry, looked up): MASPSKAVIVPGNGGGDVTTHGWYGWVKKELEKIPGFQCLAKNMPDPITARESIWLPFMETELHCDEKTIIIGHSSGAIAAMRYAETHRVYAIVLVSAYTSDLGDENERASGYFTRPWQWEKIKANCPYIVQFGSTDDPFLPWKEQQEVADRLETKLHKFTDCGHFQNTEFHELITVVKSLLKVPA
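Test system: recombinant human RBBP9. Quantity: 2.5 µM RBBP9 dispensing solution, before mixing. Detection: FP readout at 525/598 nm. Reagent: Serine-hydrolase probe FP-Rh, 375 nM pre-mixing. Measure: % inhibition. Control set: DMSO-treated enzyme wells and wells lacking RBBP9. Buffer or medium: Tris-NaCl-Pluronic buffer, pH 8.0. Times: preincubation 30 min plus labeling 45 min at 25 °C.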
PfM18AAP inh-2: PfM18AAP inhibition, confirmation; inhibition, % at 7.35 µM; recombinant PfM18AAP, H-Glu-NHMec fluorogenic cleavage; shares compounds with PfM18AAP inh-1; 2,400 tested, 28% active;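 active = mean inhibition over replicate wells above the hit cutoff set for the earlier primary screen, cut at about 29% in these data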;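 also: 0% = median of test compound wells and 100% = 2 mM ZnCl2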
CTSL1 counter: counter-screen for PFM18AAP inhibitors: confirmation of human cathepsin L inhibitors. 2,400 tested, under 10 active. AID 2178. inhibition, % at 5.96 µM. purified cathepsin L1, Z-Leu-Arg-MCA fluorescence. shares compounds with PfM18AAP inh-1;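 active = average inhibition across replicates above the hit cutoff set in the earlier primary screen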;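 also: 0% = median of test compound wells and 100% = Z-Phe-Ala-diazomethylketone 1 µM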
Target sequence (P07711 whole entry, looked up): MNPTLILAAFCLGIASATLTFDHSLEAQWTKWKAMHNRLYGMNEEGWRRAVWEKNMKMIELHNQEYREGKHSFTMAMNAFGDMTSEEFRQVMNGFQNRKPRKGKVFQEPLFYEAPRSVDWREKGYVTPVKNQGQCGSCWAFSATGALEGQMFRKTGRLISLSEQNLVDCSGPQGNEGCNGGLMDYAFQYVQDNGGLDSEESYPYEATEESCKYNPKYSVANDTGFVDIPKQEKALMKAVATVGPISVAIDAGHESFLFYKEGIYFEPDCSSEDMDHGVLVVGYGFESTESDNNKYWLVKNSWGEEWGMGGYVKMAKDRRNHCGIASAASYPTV
Numbers without * were called inactive; x = no result shown.

SMILES | PfM18AAP inh-1 | zVAD death inh | p97 ATPase inh | TNF death inh | Wee1 stabilizer | RBBP9 inhibitor | PfM18AAP inh-2 | CTSL1 counter
CCN(CC)c1ccc(/C=N/NC(=O)c2nnn(-c3nonc3N)c2-c2ccc(C)cc2)cc1 | 1 | x | x | x | x | x | x | x
CC1=C(C(=O)O)N2C(=O)C(NC(=O)c3ccccc3Cl)C2SC1 (centres undefined) | 34* | x | x | x | x | x | -7 | -1
C(=N\Nc1nn2cnnc2c2ccccc12)/c1ccco1 | 44* | 7 | -1 | -2 | -5 | -4 | -23 | -1
CCc1nnc(NC(=O)CN2C(=O)/C(=C/c3cc(OC)c(OC)c(OC)c3)SC2=S)s1 | 33* | 3 | 11 | 0 | 0 | -3 | -17 | 1
CN(C)c1ccc(N=Cc2nc(-c3ccccc3)oc2O)cc1 | 9 | 0 | 2 | -3 | 1 | -5 | x | x
CCN(CC)S(=O)(=O)c1cc([N+](=O)[O-])ccc1NNC(=O)Nc1ccccc1OC | 56* | 0 | -1 | 1 | 1 | -7 | 13 | 4
CCCc1nnc(NC(=O)C2CCN(C(=O)C3CC(=O)N(c4ccc(C)cc4)C3)CC2)s1 (centres undefined) | -2 | x | x | x | x | x | x | x
Cc1cc(N(C)N)nc(NC(=O)NS(=O)(=O)c2ccccc2Cl)n1 | 57* | x | x | x | x | x | 50* | 0
O=c1c(F)cn(C2CCCO2)c(=O)n1Cc1c(F)cccc1Cl (centres undefined) | 0 | 0 | 0 | 0 | -2 | 0 | x | x
Cc1onc(-c2c(Cl)cccc2Cl)c1NC(=O)NNc1ccccc1 | 16 | -1 | 3 | -1 | 3 | 3 | x | x
O=C(NCCN1C(=O)C2C3C=CC(C3)C2C1=O)Nc1cccnc1 (centres undefined) | 6 | 0 | -7 | 0 | 0 | -6 | x | x
CNC(=S)NNC(=O)c1c(C)nc2cc(C)ccn12 | 47* | 1 | 3 | -1 | 0 | 3 | 7 | -5
COc1ccc(CC(=O)NNC(=O)c2ccccn2)cc1 | 8 | x | x | x | x | x | x | x
Cc1cc(C(=O)Nc2nc3c(C)cccc3s2)c(C)o1 | -2 | 1 | 1 | -1 | -1 | 5 | x | x
COCCNC(=O)NC1(C(F)(F)F)Oc2ccc(Cl)cc2O1 (centres undefined) | 83* | 2 | -4 | -12 | 1 | -6 | 61* | 1
N#Cc1c(N)sc(=S)c2c1CCCCC2 | 8 | 0 | 4 | -2 | -2 | -10 | x | x
CCOC(=O)NC1(Nc2ccc(C)cc2)Oc2ccccc2O1 | 58* | 7 | 11 | -11 | -3 | -3 | 60* | -3
Cc1ccc2nc(/C(C#N)=C/c3ccc(O)c(O)c3)[nH]c2c1 | 60* | x | x | x | x | x | 36* | 4
O=C(NC1CCCCC1)C1CC(=O)N(c2cccc([N+](=O)[O-])c2)C1 (centres undefined) | -10 | 2 | 1 | 1 | -1 | -8 | x | x
O=C(N/N=C/c1ccc(O)c(O)c1)c1cc(-c2ccccc2)nc2ccccc12 | 61* | x | x | x | x | x | 48* | -5
O=C(NN=C1CCC(=NNC(=O)c2ccccn2)CC1)c1ccccn1 | 32* | 0 | 2 | 0 | 6 | 5 | -17 | -1
O=C(CSc1nc2ccccc2o1)N/N=C/c1ccc(O)c(O)c1 | 62* | 2 | 13 | -13 | -1 | -7 | 52* | -3
COCCn1c(Cc2cccn2C)nnc1SCC(=O)NCc1ccc2c(c1)OCO2 | 35* | 2 | -2 | 1 | -1 | -6 | -40 | 2
Cc1cc2oc(=O)cc(-c3cc4ccccc4o3)c2cc1O | 58* | x | x | x | x | x | -21 | -4
COc1ccc(-c2nc(CC(=O)O)cs2)cc1 | -9 | 0 | 4 | 0 | 1 | -4 | x | x
SMILES | PfM18AAP inh-1 | zVAD death inh | p97 ATPase inh | TNF death inh | Wee1 stabilizer | RBBP9 inhibitor | PfM18AAP inh-2 | CTSL1 counter
Cc1ccc(NC(=O)Nn2cnnc2)c(C)c1 | 57* | x | x | x | x | x | 36* | 0
Cc1ccc(C(=O)Nc2ccccc2N2CCCCC2)o1 | 5 | x | x | x | x | x | x | x
Oc1ccccc1N1CCN(CC(O)COCc2ccccc2Cl)CC1 (centres undefined) | -13 | 0 | -3 | 1 | 1 | -10 | x | x
Nc1cc(=O)[nH]c(SCC(=O)Nc2ncc(C(F)(F)F)cc2Cl)n1 | 7 | 1 | 5 | 1 | -1 | 1 | x | x
Cn1c(SCC(=O)c2ccc(O)c(O)c2)nnc1-c1cccs1 | 46* | 2 | 9 | 3 | -1 | 2 | 8 | 0
CCOC(=O)/C=C(\C)Sc1cc(=O)oc2ccccc12 | -6 | 1 | -5 | 0 | 0 | -10 | x | x
O=C(NNc1nc2ccccc2s1)Nc1ccc(F)cc1 | 60* | 1 | 6 | 4 | -1 | 6 | 34* | -4
Cc1[nH]c(=S)c(C#N)c(-c2ccco2)c1C(=O)N(C)C | 51* | 5 | 4 | 0 | -1 | 1 | 29* | 1
Cc1ccc(-c2nn[nH]n2)o1 | 76* | 1 | 4 | 0 | 1 | 8 | 54* | 0
Cc1ccc(OCC(=O)NNC(=O)c2ccc(NC(=O)C3CC3)cc2)c(C)c1 | 4 | x | x | x | x | x | x | x
C/C(CC(=O)Nc1ccc2c(c1)OCCO2)=N\NC(=O)c1ccccc1F | -1 | x | x | x | x | x | x | x
Cc1ccc2sc(C)[n+](CCO)c2c1 | 37* | 0 | -2 | 0 | -1 | -5 | -5 | 2
C=CCn1c(-c2sc3nc(C)cc(C)c3c2N)n[nH]c1=S | 43* | 0 | -1 | 1 | -1 | -1 | 13 | 3
CCN(Cc1ccncc1)C(=O)c1ccccc1NS(=O)(=O)c1ccc(Br)cc1 | 1 | -1 | -6 | 0 | 3 | -2 | x | x
Cc1cccc(C)c1OCC(=O)Nc1ccc(N2CCOCC2)cc1 | -9 | 2 | -4 | 3 | 0 | 6 | x | x
O=C(Nc1cc(Cl)ccc1C(=O)O)c1ccc(CN2C(=O)c3ccccc3C2=O)cc1 | -7 | x | x | x | x | x | x | x
NC(=O)N/N=C/c1cc(Br)ccc1OCC(=O)NCc1ccccc1 | 5 | 1 | 6 | 4 | 2 | 4 | x | x
Nc1ncncc1-c1ccc2ccccc2c1 | -2 | 1 | 2 | -3 | -2 | 6 | x | x
Cc1ccc(NC(=S)Nn2cnnc2)c(C)c1 | 72* | x | x | x | x | x | 65* | 0
O=C1NC(=O)/C(=C\c2ccc(O)cc2O)S1 | 90* | 16 | 5 | 2 | 0 | 0 | 86* | 2
Cc1ccc(-n2c(CCc3nc4ccccc4[nH]3)n[nH]c2=S)cc1 | 33* | 0 | 6 | 0 | -2 | -7 | -20 | -6
